Calls of active or inactive are those of the source. No cut-off for these calls is given here.
Legend:
[1] = target: Tyrosine-protein kinase Tec (Homo sapiens) (UniProt P42680); assay: Inhibition of human TEC assessed as remaining activity at 1 uM by ATP-competition binding assay relative to control
Procedure, shortened: (§1)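 KINOMEscan ATP-site-dependent competition binding assay across a 395-kinase human panel including mutants; compound tested at 1μM; binding expressed relative to control signal.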

[2] = target: Calcium/calmodulin-dependent protein kinase type 1G (Homo sapiens) (UniProt Q96NX5); assay: Inhibition of human CAMK1G assessed as remaining activity at 1 uM by ATP-competition binding assay relative to control
Procedure, shortened: (§2)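 KINOMEscan ATP-site-dependent competition binding panel of 395 human kinases, with compound tested at 1 μM. Binding is reported as remaining signal relative to control.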

[3] = target: Cyclin-dependent kinase 7 (Homo sapiens) (UniProt P50613); assay: Inhibition of human CDK7 assessed as remaining activity at 1 uM by ATP-competition binding assay relative to control; procedure, shortened: as §2
[4] = target: Mitogen-activated protein kinase kinase kinase 20 (Homo sapiens) (UniProt Q9NYL2); assay: Inhibition of human ZAK assessed as remaining activity at 1 uM by ATP-competition binding assay relative to control
Procedure, shortened: (§3)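 Single-concentration (1 μM) screen in an ATP-site-dependent competition binding assay (KINOMEscan, outsourced) covering 395 human kinases, mutants included. Non-covalent binding was read as the remaining signal relative to the control signal.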

[5] = target: Activin receptor type-1-like (Homo sapiens) (UniProt P37023); assay: Inhibition of human ACVRL1 assessed as remaining activity at 1 uM by ATP-competition binding assay relative to control; procedure, shortened: as §2
[6] = target: Tyrosine-protein kinase Fes/Fps (Homo sapiens) (UniProt P07332); assay: Inhibition of human FES assessed as remaining activity at 1 uM by ATP-competition binding assay relative to control
Procedure, shortened: (§4)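 Single-point profiling at 1μM in an ATP-site-dependent competition binding assay across a panel of 395 human kinases, including mutant forms. The read-out is kinase binding signal in the presence of test agent, expressed as inhibition relative to the control signal. This screen assessed noncovalent binding interactions.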

[7] = target: LIM domain kinase 1 (Homo sapiens) (UniProt P53667); assay: Inhibition of human LIMK1 assessed as remaining activity at 1 uM by ATP-competition binding assay relative to control; procedure, shortened: as §4
[8] = target: SRSF protein kinase 3 (Homo sapiens) (UniProt Q9UPE1); assay: Inhibition of human SRPK3 assessed as remaining activity at 1 uM by ATP-competition binding assay relative to control; procedure, shortened: as §3
[9] = target: Dual specificity protein kinase TTK (Homo sapiens) (UniProt P33981); assay: Inhibition of human TTK assessed as remaining activity at 1 uM by ATP-competition binding assay relative to control; procedure, shortened: as §3
[10] = target: RAF proto-oncogene serine/threonine-protein kinase (Homo sapiens) (UniProt P04049); assay: Inhibition of human RAF1 assessed as remaining activity at 1 uM by ATP-competition binding assay relative to control; procedure, shortened: as §3
[11] = tested on: Epidermal growth factor receptor (Homo sapiens), P00533 [UNDEFINED MUTATION]; assay: Inhibition of human EGFR L747-E749del/A750P mutant assessed as remaining activity at 1 uM by ATP-competition binding assay relative to control; procedure, shortened: as §1
[12] = target: Serine/threonine-protein kinase 4 (Homo sapiens) (UniProt Q13043); assay: Inhibition of human MST1 assessed as remaining activity at 1 uM by ATP-competition binding assay relative to control; procedure, shortened: as §4
[13] = target: Cyclin-dependent kinase 16 (Homo sapiens) (UniProt Q00536); assay: Inhibition of human PCTK1 assessed as remaining activity at 1 uM by ATP-competition binding assay relative to control; procedure, shortened: as §4
[14] = target: Calcium/calmodulin-dependent protein kinase type II subunit gamma (Homo sapiens) (UniProt Q13555); assay: Inhibition of human CAMK2G assessed as remaining activity at 1 uM by ATP-competition binding assay relative to control; procedure, shortened: as §2
[15] = target: Serine/threonine-protein kinase PRP4 homolog (Homo sapiens) (UniProt Q13523); assay: Inhibition of human PRP4 assessed as remaining activity at 1 uM by ATP-competition binding assay relative to control; procedure, shortened: as §3
[16] = target: Tyrosine-protein kinase Tec (Homo sapiens) (UniProt P42680); assay: Inhibition of human TEC at < 100 nM by ATP-Competition Binding Assay
[17] = tested on: CLL mononuclear cell; assay: Antileukemic activity against human CLL mononuclear cells xenografted NSG mouse assessed as reduction in splenic tumor burden at 0.3 mg/ml preadministered with compound via drinking water and measured after 3 weeks by flow cytometry analysis; format: functional, cell-based
Procedure, shortened: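 Primary CLL patient mononuclear cells (1 × 10^8 per mouse) engrafted into NSG mice on day 0 after busulfan priming on day −1. Vehicle or drug was given in drinking water from day −1. Mice were killed 3 weeks after engraftment; spleens homogenized, filtered and RBC-lysed; whole blood collected. Six patients, 2–5 mice per patient; paired t-test per patient.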

[18] = tested on: Mast/stem cell growth factor receptor Kit (Homo sapiens), P10721 [L576P]; assay: Inhibition of human KIT L576P mutant assessed as remaining activity at 1 uM by ATP-competition binding assay relative to control; procedure, shortened: as §4
[19] = target: Ephrin type-A receptor 7 (Homo sapiens) (UniProt Q15375); assay: Inhibition of human EPHA7 assessed as remaining activity at 1 uM by ATP-competition binding assay relative to control; procedure, shortened: as §2
[20] = target: Maternal embryonic leucine zipper kinase (Homo sapiens) (UniProt Q14680); assay: Inhibition of human MELK assessed as remaining activity at 1 uM by ATP-competition binding assay relative to control; procedure, shortened: as §4
[21] = tested on: Splenocyte; assay: In vivo inhibition of BCR signaling in female […] mouse assessed as change in CD86 expression at 25 mg/kg, po administered and measured after stimulation with anti-IgM for 18 h by flow cytometry analysis; format: functional, organism-based
Procedure, shortened: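 Female C57BL/6 mice (5/group) received vehicle or 25 mg/kg drug by oral gavage at time zero, with spleens taken at time points from 3 to 24 h. Splenocytes were stimulated ex vivo with goat anti-mouse IgM at 10μg/mL for 18 h at 37°C in 5% CO2, then Fc-blocked and stained for CD19 plus CD69, CD86 or phospho-S6(S235/236), with 7-AAD to exclude dead cells. Read-out was flow cytometry on >5,000 gated CD19+ cells, compared with vehicle.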

[22] = target: Mitogen-activated protein kinase kinase kinase 11 (Homo sapiens) (UniProt Q16584); assay: Inhibition of human MLK3 assessed as remaining activity at 1 uM by ATP-competition binding assay relative to control; procedure, shortened: as §4
[23] = target: Casein kinase I isoform gamma-1 (Homo sapiens) (UniProt Q9HCP0); assay: Inhibition of human CSNK1G1 assessed as remaining activity at 1 uM by ATP-competition binding assay relative to control; procedure, shortened: as §2
[24] = target: Death-associated protein kinase 2 (Homo sapiens) (UniProt Q9UIK4); assay: Inhibition of human DAPK2 assessed as remaining activity at 1 uM by ATP-competition binding assay relative to control; procedure, shortened: as §2
[25] = target: Macrophage colony-stimulating factor 1 receptor (Homo sapiens) (UniProt P07333); assay: Inhibition of human CSF1R assessed as remaining activity at 1 uM by ATP-competition binding assay relative to control; procedure, shortened: as §2
[26] = target: Serine/threonine-protein kinase SIK1 (Homo sapiens) (UniProt P57059); assay: Inhibition of human SIK assessed as remaining activity at 1 uM by ATP-competition binding assay relative to control; procedure, shortened: as §3
Sequence of Serine/threonine-protein kinase SIK1 (Homo sapiens) (P57059 whole entry): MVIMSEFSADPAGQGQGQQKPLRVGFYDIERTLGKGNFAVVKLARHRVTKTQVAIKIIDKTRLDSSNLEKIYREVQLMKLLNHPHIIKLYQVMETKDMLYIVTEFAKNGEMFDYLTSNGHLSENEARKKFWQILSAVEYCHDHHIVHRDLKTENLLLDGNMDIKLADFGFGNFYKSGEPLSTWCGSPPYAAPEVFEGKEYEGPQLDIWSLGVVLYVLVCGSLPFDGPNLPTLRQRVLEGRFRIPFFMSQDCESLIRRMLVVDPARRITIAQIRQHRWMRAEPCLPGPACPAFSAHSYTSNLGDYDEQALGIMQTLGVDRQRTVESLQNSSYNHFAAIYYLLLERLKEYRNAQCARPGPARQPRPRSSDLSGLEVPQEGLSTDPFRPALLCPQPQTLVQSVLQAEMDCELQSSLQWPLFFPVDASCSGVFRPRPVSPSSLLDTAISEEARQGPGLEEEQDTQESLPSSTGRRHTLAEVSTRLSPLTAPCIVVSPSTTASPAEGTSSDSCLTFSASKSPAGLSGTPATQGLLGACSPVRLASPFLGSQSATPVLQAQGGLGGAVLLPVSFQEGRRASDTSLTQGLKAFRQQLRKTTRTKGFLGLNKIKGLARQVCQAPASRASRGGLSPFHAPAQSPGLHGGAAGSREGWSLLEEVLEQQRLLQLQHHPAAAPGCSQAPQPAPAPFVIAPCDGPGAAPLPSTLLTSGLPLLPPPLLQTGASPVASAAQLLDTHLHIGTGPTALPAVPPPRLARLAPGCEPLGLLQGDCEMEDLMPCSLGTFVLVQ

Sequence of Tyrosine-protein kinase Tec (Homo sapiens) (P42680 whole entry): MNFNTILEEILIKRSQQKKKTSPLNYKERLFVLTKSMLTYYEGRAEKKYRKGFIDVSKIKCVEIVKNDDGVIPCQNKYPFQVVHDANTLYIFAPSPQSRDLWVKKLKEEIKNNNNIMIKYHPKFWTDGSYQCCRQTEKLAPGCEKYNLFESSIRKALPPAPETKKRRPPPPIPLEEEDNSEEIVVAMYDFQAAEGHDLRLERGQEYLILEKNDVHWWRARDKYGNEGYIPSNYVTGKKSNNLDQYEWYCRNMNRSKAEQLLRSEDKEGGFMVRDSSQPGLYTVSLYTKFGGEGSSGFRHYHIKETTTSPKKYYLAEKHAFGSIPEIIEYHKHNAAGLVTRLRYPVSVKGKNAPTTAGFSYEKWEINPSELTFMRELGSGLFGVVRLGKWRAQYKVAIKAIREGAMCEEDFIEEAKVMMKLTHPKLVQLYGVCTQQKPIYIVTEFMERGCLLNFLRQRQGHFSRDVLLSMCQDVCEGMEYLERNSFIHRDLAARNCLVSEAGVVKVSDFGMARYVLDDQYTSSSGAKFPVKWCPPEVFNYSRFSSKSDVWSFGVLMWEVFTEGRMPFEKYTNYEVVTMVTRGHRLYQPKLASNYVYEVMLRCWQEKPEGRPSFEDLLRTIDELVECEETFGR
Sequence of Death-associated protein kinase 2 (Homo sapiens) (Q9UIK4 whole entry, looked up): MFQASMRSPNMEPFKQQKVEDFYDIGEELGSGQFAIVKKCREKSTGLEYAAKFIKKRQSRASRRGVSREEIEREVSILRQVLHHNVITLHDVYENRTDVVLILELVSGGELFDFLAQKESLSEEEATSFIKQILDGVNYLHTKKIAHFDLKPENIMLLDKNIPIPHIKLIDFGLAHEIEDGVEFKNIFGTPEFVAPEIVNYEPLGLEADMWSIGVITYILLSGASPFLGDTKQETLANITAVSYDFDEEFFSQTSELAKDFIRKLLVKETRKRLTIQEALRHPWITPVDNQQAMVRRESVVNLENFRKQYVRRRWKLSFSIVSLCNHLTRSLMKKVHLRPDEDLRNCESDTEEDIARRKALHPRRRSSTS
Sequence of Casein kinase I isoform gamma-1 (Homo sapiens) (Q9HCP0 whole entry, looked up, canonical isoform): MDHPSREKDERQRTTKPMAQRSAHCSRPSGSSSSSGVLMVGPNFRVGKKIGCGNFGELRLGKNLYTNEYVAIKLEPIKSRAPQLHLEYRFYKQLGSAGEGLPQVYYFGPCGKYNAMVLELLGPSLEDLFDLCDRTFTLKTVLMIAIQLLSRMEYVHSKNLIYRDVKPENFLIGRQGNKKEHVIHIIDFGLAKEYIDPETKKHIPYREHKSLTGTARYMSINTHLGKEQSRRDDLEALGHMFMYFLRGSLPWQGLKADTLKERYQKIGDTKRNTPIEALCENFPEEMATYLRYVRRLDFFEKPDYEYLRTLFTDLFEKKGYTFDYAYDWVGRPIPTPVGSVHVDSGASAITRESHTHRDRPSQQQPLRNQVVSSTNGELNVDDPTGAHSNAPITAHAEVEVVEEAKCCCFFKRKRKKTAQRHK
Sequence of Serine/threonine-protein kinase PRP4 homolog (Homo sapiens) (Q13523 whole entry): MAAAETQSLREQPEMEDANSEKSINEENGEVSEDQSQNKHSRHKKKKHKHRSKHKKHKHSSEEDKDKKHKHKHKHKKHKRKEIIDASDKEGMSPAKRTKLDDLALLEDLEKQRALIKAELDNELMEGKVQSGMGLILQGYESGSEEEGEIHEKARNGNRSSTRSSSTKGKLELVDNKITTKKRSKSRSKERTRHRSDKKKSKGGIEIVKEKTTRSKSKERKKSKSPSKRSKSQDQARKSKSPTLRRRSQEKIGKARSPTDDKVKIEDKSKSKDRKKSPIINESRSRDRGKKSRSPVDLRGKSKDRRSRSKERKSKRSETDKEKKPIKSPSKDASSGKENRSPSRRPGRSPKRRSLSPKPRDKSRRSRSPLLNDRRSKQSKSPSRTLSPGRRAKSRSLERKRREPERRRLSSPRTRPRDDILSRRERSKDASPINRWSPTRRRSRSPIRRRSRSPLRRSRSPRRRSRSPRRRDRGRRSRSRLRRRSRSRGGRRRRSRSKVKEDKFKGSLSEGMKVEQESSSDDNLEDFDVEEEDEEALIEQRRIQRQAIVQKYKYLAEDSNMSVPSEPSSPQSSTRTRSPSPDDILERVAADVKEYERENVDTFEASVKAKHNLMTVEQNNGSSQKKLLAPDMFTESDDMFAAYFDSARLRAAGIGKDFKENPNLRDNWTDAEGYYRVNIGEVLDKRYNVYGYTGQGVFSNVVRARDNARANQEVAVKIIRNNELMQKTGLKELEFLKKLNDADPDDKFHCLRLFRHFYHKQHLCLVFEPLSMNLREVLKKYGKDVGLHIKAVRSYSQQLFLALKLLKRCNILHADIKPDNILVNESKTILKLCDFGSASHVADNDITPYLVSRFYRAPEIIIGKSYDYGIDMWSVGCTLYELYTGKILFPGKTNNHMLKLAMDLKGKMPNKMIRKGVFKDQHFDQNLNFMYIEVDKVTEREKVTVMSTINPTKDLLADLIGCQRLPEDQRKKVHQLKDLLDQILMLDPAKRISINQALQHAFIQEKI
Sequence of Epidermal growth factor receptor (Homo sapiens), P00533 [UNDEFINED MUTATION] (P00533 whole entry, looked up, stated change not applied): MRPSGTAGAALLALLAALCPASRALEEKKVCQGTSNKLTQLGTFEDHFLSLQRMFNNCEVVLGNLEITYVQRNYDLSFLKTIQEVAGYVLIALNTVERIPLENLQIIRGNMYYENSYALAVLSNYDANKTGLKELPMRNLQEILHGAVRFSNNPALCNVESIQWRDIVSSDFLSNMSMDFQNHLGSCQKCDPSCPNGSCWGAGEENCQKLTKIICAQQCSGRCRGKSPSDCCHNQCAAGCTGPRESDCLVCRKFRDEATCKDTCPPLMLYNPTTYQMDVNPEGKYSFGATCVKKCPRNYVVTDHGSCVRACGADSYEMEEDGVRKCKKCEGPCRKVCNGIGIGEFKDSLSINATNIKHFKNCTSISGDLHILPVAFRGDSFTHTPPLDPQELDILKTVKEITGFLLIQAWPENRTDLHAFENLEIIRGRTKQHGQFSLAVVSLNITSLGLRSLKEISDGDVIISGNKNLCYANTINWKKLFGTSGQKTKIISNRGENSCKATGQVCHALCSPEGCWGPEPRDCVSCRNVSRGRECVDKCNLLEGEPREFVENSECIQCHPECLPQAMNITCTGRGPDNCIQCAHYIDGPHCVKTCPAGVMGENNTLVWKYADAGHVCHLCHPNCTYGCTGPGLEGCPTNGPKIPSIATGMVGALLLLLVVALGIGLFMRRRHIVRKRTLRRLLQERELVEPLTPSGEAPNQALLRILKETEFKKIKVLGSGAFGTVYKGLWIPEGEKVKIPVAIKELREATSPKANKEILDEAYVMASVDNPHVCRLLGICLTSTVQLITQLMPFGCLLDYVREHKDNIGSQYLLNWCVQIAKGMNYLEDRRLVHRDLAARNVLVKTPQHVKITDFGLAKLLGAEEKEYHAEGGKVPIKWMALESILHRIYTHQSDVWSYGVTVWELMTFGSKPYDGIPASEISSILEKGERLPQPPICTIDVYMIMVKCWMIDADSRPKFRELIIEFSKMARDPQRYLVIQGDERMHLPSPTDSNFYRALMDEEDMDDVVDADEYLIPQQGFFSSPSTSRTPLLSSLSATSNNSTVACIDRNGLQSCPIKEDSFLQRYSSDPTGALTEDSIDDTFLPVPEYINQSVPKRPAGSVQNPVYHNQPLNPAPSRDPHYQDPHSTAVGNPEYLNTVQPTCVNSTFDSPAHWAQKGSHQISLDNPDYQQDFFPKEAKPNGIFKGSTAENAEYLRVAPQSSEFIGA
Sequence of Activin receptor type-1-like (Homo sapiens) (P37023 whole entry): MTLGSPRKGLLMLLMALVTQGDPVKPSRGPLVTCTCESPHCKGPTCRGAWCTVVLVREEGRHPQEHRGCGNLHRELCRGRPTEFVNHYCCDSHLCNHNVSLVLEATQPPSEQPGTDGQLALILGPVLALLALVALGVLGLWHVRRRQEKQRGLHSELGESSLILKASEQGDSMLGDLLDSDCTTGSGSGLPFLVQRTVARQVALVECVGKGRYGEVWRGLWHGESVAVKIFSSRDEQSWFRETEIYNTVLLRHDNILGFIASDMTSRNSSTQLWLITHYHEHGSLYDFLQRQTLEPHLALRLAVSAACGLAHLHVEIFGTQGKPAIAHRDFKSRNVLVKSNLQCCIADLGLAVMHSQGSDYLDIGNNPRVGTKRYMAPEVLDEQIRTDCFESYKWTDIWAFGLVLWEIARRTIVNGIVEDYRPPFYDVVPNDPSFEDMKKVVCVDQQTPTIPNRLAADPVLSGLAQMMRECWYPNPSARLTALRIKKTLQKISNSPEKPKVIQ

## CC#CC(=O)N1CCC[C@H]1c1nc(-c2ccc(C(=O)Nc3ccccn3)cc2)c2c(N)nccn12 [ACALABRUTINIB]
[1]
  Activity: 6.4%
[2]
  Activity: 95%
[3]
  Activity: 74%
[4]
  Activity: 84%
[5]
  Activity: 76%
[6]
  Activity: 100%
[7]
  Activity: 13%
[8]
  Activity: 93%
[9]
  Activity: 91%
[10]
  Activity: 77%
[11]
  Activity: 87%
[12]
  Activity: 87%
[13]
  Activity: 100%
[14]
  Activity: 84%
[15]
  Activity: 86%
[16]
  inhibition: Active
[17]
  Activity: Active
[18]
  Activity: 63%
[19]
  Activity: 94%
[20]
  Activity: 76%
[21]
  Activity: Active
[22]
  Activity: 94%
[23]
  Activity: 78%
[24]
  Activity: 80%
[25]
  Activity: 84%
[26]
  Activity: 88%
